Laboratory results from ChEMBL document CHEMBL2010756, “New 4-[(5-arylidene-2-arylimino-4-oxo-3-thiazolidinyl)methyl]benzoic acids active as protein tyrosine phosphatase inhibitors endowed with insulinomimetic effect on mouse C2C12 skeletal muscle cells” (Eur J Med Chem, 2012).
Activity calls are given as the source filed them. The rule behind the calls is not given here.

Key:
[1] = target: T1, Tyrosine-protein phosphatase non-receptor type 1 (Homo sapiens, UniProt P18031); test: Competitive inhibition of GST-tagged human recombinant PTP1B expressed in Escherichia coli TB1 using p-nitrophenylphosphate as substrate by Line-Weaver Burk plot
T1 sequence (P18031 whole entry): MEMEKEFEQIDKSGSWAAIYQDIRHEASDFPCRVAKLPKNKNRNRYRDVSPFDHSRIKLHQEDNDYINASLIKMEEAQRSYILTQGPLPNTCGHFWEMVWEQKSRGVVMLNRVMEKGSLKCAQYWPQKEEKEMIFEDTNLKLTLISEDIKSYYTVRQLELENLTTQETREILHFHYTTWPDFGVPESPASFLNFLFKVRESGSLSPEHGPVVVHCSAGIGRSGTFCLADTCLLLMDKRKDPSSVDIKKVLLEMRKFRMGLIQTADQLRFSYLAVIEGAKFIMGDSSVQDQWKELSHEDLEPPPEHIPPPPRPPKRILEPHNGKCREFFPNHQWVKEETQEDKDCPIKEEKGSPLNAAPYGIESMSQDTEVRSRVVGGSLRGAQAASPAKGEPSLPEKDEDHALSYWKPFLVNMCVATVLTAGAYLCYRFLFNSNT
Summary of the method: (§1)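 Human enzymes were expressed in E. coli TB1 as GST fusions and purified on glutathione-Sepharose. GST was removed by thrombin (3 h, 37 °C), followed by gel filtration. Assays ran at 37 °C in pH 7.0 buffer (0.075 M β,β-dimethylglutarate, 1 mM EDTA, 5 mM DTT) with p-nitrophenylphosphate, read at 400 nm. Initial rates were measured in triplicate at differing substrate and inhibitor levels, and apparent Km was plotted against inhibitor concentration to give Ki.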

[2] = target: T2, Low molecular weight phosphotyrosine protein phosphatase (Homo sapiens, UniProt P24666); test: Competitive inhibition of GST-tagged human recombinant LMW-PTP IF1 expressed in Escherichia coli TB1 using p-nitrophenylphosphate as substrate by Line-Weaver Burk plot; summary of the method: as §1
T2 sequence (P24666 whole entry): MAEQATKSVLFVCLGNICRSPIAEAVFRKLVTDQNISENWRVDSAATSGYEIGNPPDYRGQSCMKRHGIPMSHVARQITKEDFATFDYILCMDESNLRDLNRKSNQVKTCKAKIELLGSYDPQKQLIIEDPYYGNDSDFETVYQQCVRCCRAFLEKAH

[3] = target: T2, Low molecular weight phosphotyrosine protein phosphatase; test: Competitive inhibition of GST-tagged human recombinant LMW-PTP IF2 expressed in Escherichia coli TB1 using p-nitrophenylphosphate as substrate by Line-Weaver Burk plot; summary of the method: as §1
[4] = target: T3, Tyrosine-protein phosphatase non-receptor type 2 (Homo sapiens, UniProt P17706); test: Competitive inhibition of human recombinant TCPTP using p-nitrophenylphosphate as substrate by Line-Weaver Burk plot
T3 sequence (P17706 whole entry): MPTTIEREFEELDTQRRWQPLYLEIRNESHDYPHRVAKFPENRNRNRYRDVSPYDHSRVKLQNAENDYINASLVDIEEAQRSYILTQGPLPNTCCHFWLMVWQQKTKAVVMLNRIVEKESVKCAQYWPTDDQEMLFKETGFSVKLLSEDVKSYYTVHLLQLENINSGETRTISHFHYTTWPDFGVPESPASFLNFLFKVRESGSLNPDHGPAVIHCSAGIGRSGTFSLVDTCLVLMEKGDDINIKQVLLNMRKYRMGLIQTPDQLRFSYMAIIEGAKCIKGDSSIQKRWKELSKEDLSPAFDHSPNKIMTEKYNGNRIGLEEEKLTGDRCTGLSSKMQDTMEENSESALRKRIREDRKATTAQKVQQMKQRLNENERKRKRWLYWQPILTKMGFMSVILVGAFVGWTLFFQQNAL

[5] = species on record: Homo sapiens; test: Selectivity ratio of IC50 for human recombinant LMW-PTP IF2 to IC50 for human recombinant LMW-PTP IF1
Summary of the method: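 Recombinant human LMW-PTP IF1 and IF2 (GST cleaved off) were assayed at 37 °C in pH 7.0 β,β-dimethylglutarate/EDTA/DTT buffer. Fixed p-nitrophenylphosphate equal to each isoform's Km was used, with p-nitrophenolate read at 400 nm. IC50 came from fitting vi/v0 against inhibitor concentration to a four-parameter equation. The ratio is IF2 IC50 over IF1 IC50.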

[6] = species on record: Homo sapiens; test: Selectivity ratio of IC50 for human recombinant TCPTP to IC50 for human recombinant PTP1B
Summary of the method: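 IC50 values were from initial p-nitrophenylphosphate hydrolysis (400 nm) in pH 7.0 β,β-dimethylglutarate/EDTA/DTT buffer, fitted to a four-parameter equation. PTP1B (recombinant human, GST cleaved) was assayed at 37 °C with substrate at its Km. Commercial recombinant TC-PTP (0.02 µg) was assayed with 2.8 mM p-nitrophenylphosphate, stopped with KOH. The ratio is TC-PTP IC50 over PTP1B IC50.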

[7] = system: C2C12; test: Cytotoxicity against mouse C2C12 cells at 25 uM after 2 hrs by MTT assay; type: cell-based; conditions: c2c12, 2 h
Summary of the method: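 C2C12 myoblasts were differentiated 4 days in DMEM/2% horse serum, then serum-starved 20 h. Compounds at 25 µM final (DMSO vehicle) were given for 2 h. MTT was added at 0.5 mg/ml final, 37 °C for 2 h. Cells were lysed in DMSO and formazan read at 570 nm, expressed as % of DMSO control, mean ± SE of three replicates.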

[8] = target: T4, Tyrosine-protein phosphatase non-receptor type 1 (Mus musculus) (UniProt P35821); test: Inhibition of PTP1B in mouse C2C12 cells assessed as increase in intracellular 2-deoxyglucose uptake using [3H]glucose as substrate at 25 uM after 90 mins by scintillation counting; type: cell-based
T4 sequence (whole entry): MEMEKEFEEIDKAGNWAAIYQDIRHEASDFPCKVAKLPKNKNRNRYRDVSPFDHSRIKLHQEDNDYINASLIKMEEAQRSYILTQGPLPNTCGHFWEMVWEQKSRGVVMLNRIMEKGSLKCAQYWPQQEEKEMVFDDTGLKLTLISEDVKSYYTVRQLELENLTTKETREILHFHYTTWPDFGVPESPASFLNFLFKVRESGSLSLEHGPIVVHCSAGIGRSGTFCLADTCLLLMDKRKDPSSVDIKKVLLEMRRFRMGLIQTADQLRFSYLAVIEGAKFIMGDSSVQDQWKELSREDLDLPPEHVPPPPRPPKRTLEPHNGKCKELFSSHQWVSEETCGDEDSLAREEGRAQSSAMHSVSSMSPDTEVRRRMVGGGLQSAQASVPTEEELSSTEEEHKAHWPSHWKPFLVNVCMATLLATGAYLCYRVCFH
Summary of the method: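 C2C12 myotubes were differentiated and serum-starved 20 h, then treated 90 min with 25 µM compound (1.2% DMSO). Insulin 10 nM for 30 min was the positive control. 0.1 µCi 2-deoxy-D-[3H]glucose in Ringer–Hepes was taken up 15 min at 37 °C. Cells were washed with cold PBS, lysed in 0.2 M NaOH and counted by scintillation, normalized to protein. Mean ± SE of three replicates.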

[9] = target: T4, Tyrosine-protein phosphatase non-receptor type 1 (Mus musculus); test: Inhibition of PTP1B in mouse C2C12 cells assessed as increase in insulin receptor beta tyrosine phosphorylation at 25 uM; type: cell-based
Summary of the method: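 Differentiated, 20 h serum-starved C2C12 myotubes were exposed to 25 µM compound (1.2% DMSO) for 90 min at 37 °C. Insulin 10 nM for 30 min served as positive control. Lysates in SDS sample buffer were run on SDS-PAGE and western blotted for phospho-IRβ, normalized to actin, in at least three experiments.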

SMILES	IC50 [1] [µM]	IC50 [2] [µM]	IC50 [3] [µM]	IC50 [4] [µM]	Ratio IC50 [5]	Ratio IC50 [6]	inhibition [8]	inhibition [9]	Ki [1] [µM]	Activity [7]
O=C(O)c1ccc(CN2C(=O)/C(=C/c3ccc(Oc4ccccc4)cc3)S/C2=N\c2ccc(C(F)(F)F)cc2)cc1	2.2	7.3	33.2	15.6	> 3	7.1	–	–	–	Non-toxic
COc1ccc(/N=C2\S/C(=C\c3ccc(OCc4ccccc4)cc3)C(=O)N2Cc2ccc(C(=O)O)cc2)cc1	3	6.4	9.1	9.5	1.4	> 2	inactive	inactive	–	Non-toxic
O=C(O)c1ccc(CN2C(=O)/C(=C/c3ccc4ccccc4c3)S/C2=N\c2ccc(C(F)(F)F)cc2)cc1	2.4	5.8	15.2	20.2	> 3	> 2	Active	Active	–	Non-toxic
O=C(O)c1ccc(CN2C(=O)/C(=C/c3cccc(OCc4ccccc4)c3)S/C2=N\c2ccc(C(F)(F)F)cc2)cc1	5.6	12	> 150	> 100	> 3	> 2	Active	Active	–	Non-toxic
O=C(O)c1ccc(CN2C(=O)/C(=C/c3ccc(OCc4ccccc4)cc3)S/C2=N\c2ccc(C(F)(F)F)cc2)cc1	1.4	4	25.4	2.2	> 3	> 2	Active	Active	1.2	Non-toxic

More lines, main results first:

IC50 [1] [µM]	IC50 [2] [µM]	IC50 [3] [µM]	IC50 [4] [µM]	Ratio IC50 [5]	Ratio IC50 [6]	inhibition [8]	inhibition [9]	Ki [1] [µM]	SMILES	Activity [7]
9	11.6	11.7	27	–	> 2	–	–	–	COc1ccc(/N=C2\S/C(=C\c3ccc4ccccc4c3)C(=O)N2Cc2ccc(C(=O)O)cc2)cc1	Non-toxic
10.4	13.7	> 150	20.6	> 3	2	Active	–	–	O=C(O)c1ccc(CN2C(=O)/C(=C/c3cccc(Oc4ccccc4)c3)S/C2=N\c2ccc(C(F)(F)F)cc2)cc1	Non-toxic
10.9	12	21.8	20.5	> 3	> 2	inactive	Active	–	COc1ccc(/N=C2\S/C(=C\c3cccc(Oc4ccccc4)c3)C(=O)N2Cc2ccc(C(=O)O)cc2)cc1	Non-toxic
2.5	11.2	18	7.1	–	> 2	inactive	Active	–	COc1ccc(/N=C2\S/C(=C\c3ccc(Oc4ccccc4)cc3)C(=O)N2Cc2ccc(C(=O)O)cc2)cc1	Non-toxic
5.1	9.6	17.5	11.6	> 3	> 2	inactive	Active	–	COc1ccc(/N=C2\S/C(=C\c3cccc(OCc4ccccc4)c3)C(=O)N2Cc2ccc(C(=O)O)cc2)cc1	Non-toxic
